Results published in ChEMBL document CHEMBL4190374, “Structure-Function Evaluation of Imidazopyridine Derivatives Selective for δ-Subunit-Containing γ-Aminobutyric Acid Type A (GABAA) Receptors” (J Med Chem, 2018).
Activity calls are given as the source filed them. No cut-off for these calls is given here.

Tests used:
[1] = target: T1, Gamma-aminobutyric acid receptor subunit alpha-6/beta-3/gamma-2 (Rattus norvegicus, UniProt P18508+P30191+P63079); assay: Displacement of [3H]EBOB from rat GABA-A receptor alpha6beta3gamma2 expressed in HEK293 cell membranes after 90 mins by liquid scintillation counting analysis
Summary of the method: (§1)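 Crude membranes from HEK 293 cells transiently Ca-phosphate-transfected with rat subunit cDNAs, harvested at 48 h. Membranes (150-200 µg protein) incubated with 3 nM [3H]EBOB in 50 mM Tris/citrate pH 7.3 plus 0.2 M NaCl. Compound up to 10 µM, final DMSO 0.1%, no GABA, 90 min at 21 °C. Bound radioligand collected by GF/C filtration and counted by scintillation.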

[2] = target: Gamma-aminobutyric acid receptor subunit alpha-6/beta-3/delta (Rattus norvegicus, UniProt P18506+P30191+P63079); assay: Displacement of [3H]EBOB from rat GABA-A receptor alpha6beta3delta expressed in HEK293 cell membranes after 90 mins by liquid scintillation counting analysis; summary of the method: as §1
[3] = target: Gamma-aminobutyric acid receptor subunit alpha-6/beta-2 (Rattus norvegicus, UniProt P30191+P63138); assay: Displacement of [3H]EBOB from rat GABA-A receptor alpha6beta2 expressed in HEK293 cell membranes after 90 mins by liquid scintillation counting analysis; summary of the method: as §1
[4] = target: Gamma-aminobutyric acid receptor subunit alpha-6/beta-2/delta (Rattus norvegicus, UniProt P18506+P30191+P63138); assay: Displacement of [3H]EBOB from rat GABA-A receptor alpha6beta2delta expressed in HEK293 cell membranes after 90 mins by liquid scintillation counting analysis; summary of the method: as §1
[5] = target: Gamma-aminobutyric acid receptor subunit alpha-4/beta-3/delta (Rattus norvegicus) (UniProt P18506+P28471+P63079); assay: Displacement of [3H]EBOB from rat GABA-A receptor alpha4beta3delta expressed in HEK293 cell membranes up to 10 uM after 90 mins by liquid scintillation counting analysis relative to control; summary of the method: as §1
Rattus norvegicus = species: Rattus norvegicus; assay: Selectivity ratio of IC50 for rat GABA-A receptor alpha6beta3gamma2 expressed in HEK293 cells to IC50 for rat GABA-A receptor alpha6beta3delta expressed in HEK293 cells; format: cell-based
[6] = target: Gamma-aminobutyric acid receptor subunit alpha-1/beta-3/gamma-2 (Rattus norvegicus, UniProt P18508+P62813+P63079); assay: Modulation of rat […] GABA-A receptor alpha1beta3gamma2 expressed in HEK293 cells in presence of GABA by patch-clamp assay; format: cell-based
Summary of the method: (§2)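 Rat GABA-A subunits were transiently co-transfected with eGFP into HEK293 cells on coverslips. Fluorescent cells were recorded by whole-cell patch clamp 48 h later; bath pH 7.4, KCl/KOH pipette pH 7.2. Compound was applied at increasing concentrations up to 10 µM with the receptor-specific GABA EC20. Peak currents were fitted logistically for EC50, Hill and % modulation, as mean ± S.E.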

[7] = target: Gamma-aminobutyric acid receptor subunit alpha-4/beta-3 (Rattus norvegicus, UniProt P28471+P63079); assay: Modulation of rat […] GABA-A receptor alpha4beta3 expressed in HEK293 cells in presence of GABA by patch-clamp assay; format: cell-based; summary of the method: as §2
[8] = target: Gamma-aminobutyric acid receptor subunit alpha-4/beta-3/delta (Rattus norvegicus, UniProt P18506+P28471+P63079); assay: Modulation of rat […] GABA-A receptor alpha4beta3delta expressed in HEK293 cells in presence of GABA by patch-clamp assay; format: cell-based; summary of the method: as §2
[9] = target: T1, Gamma-aminobutyric acid receptor subunit alpha-6/beta-3/gamma-2; assay: Modulation of rat […] GABA-A receptor alpha6beta3gamma2 expressed in HEK293 cells in presence of GABA by patch-clamp assay; format: cell-based; summary of the method: as §2
[10] = target: Gamma-aminobutyric acid receptor subunit alpha-1/beta-3 (Rattus norvegicus) (UniProt P62813+P63079); assay: Modulation of rat […] GABA-A receptor alpha1beta3 expressed in HEK293 cells up to 10 uM in presence of GABA by patch-clamp assay relative to control; format: cell-based
Summary of the method: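 Whole-cell patch clamp on eGFP-co-transfected HEK 293 cells expressing rat subunits, recorded 48 h post-transfection. KCl/KOH-based pipette solution, pH 7.2. Rising compound concentrations up to 10 µM co-applied with the receptor-specific GABA EC20. Peak currents fitted to a logistic function giving EC50, Hill coefficient and % modulation, mean ± S.E. of n experiments.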

[11] = target: Gamma-aminobutyric acid receptor subunit alpha-1/beta-3/delta (Rattus norvegicus) (UniProt P18506+P62813+P63079); assay: Modulation of rat […] GABA-A receptor alpha1beta3delta expressed in HEK293 cells up to 10 uM in presence of GABA by patch-clamp assay relative to control; format: cell-based; summary of the method: as §2
[12] = target: T2, Gamma-aminobutyric acid receptor subunit alpha-6/beta-3/gamma-2 (Rattus norvegicus) (UniProt P18508+P30191+P63079); assay: Agonist activity at rat […] GABA-A receptor alpha6beta3gamma2 expressed in HEK293 cells assessed as ratio of I0 to GABA Imax at 10 uM in absence of GABA by patch-clamp assay; format: cell-based
Summary of the method: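 Whole-cell patch clamp on single fluorescent HEK 293 cells 48 h after transient co-transfection with rat subunit cDNAs plus eGFP. Extracellular solution 135 mM NaCl, 5.3 mM KCl, 2 mM CaCl2, 2 mM MgSO4, 10 mM HEPES pH 7.4, perfused 3 mL/min. Compound at 10 µM without GABA. Current expressed relative to 1 mM GABA at the same receptor (I0/Imax GABA), mean ± S.D. of n experiments.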

[13] = target: Gamma-aminobutyric acid receptor subunit alpha-6/beta-3 (Rattus norvegicus) (UniProt P30191+P63079); assay: (§3) Displacement of [3H]EBOB from rat GABA-A receptor alpha6beta3 expressed in HEK293 cell membranes after 90 mins in presence of GABA by liquid scintillation counting analysis
[14] = target: Gamma-aminobutyric acid receptor subunit alpha-6/beta-3 (Rattus norvegicus, UniProt P30191+P63079); assay: as §3
[15] = target: T2, Gamma-aminobutyric acid receptor subunit alpha-6/beta-3/gamma-2 (Rattus norvegicus); assay: (§4) Displacement of [3H]EBOB from rat GABA-A receptor alpha6beta3gamma2 expressed in HEK293 cell membranes after 90 mins in presence of GABA by liquid scintillation counting analysis
[16] = target: T1, Gamma-aminobutyric acid receptor subunit alpha-6/beta-3/gamma-2; assay: as §4
[17] = target: Gamma-aminobutyric acid receptor subunit alpha-4/beta-3/gamma-2 (Rattus norvegicus) (UniProt P18508+P28471+P63079); assay: Modulation of rat eGFP-fused GABA-A receptor alpha4beta3gamma2 expressed in HEK293 cells at <=1 uM in presence of GABA by patch-clamp assay relative to control; format: cell-based
[18] = target: GABA-A receptor alpha6beta3delta (++); assay: Modulation of rat eGFP-fused GABA-A receptor alpha6beta3delta expressed in HEK293 cells in presence of GABA by patch-clamp assay

T1 sequence (P18508 whole entry): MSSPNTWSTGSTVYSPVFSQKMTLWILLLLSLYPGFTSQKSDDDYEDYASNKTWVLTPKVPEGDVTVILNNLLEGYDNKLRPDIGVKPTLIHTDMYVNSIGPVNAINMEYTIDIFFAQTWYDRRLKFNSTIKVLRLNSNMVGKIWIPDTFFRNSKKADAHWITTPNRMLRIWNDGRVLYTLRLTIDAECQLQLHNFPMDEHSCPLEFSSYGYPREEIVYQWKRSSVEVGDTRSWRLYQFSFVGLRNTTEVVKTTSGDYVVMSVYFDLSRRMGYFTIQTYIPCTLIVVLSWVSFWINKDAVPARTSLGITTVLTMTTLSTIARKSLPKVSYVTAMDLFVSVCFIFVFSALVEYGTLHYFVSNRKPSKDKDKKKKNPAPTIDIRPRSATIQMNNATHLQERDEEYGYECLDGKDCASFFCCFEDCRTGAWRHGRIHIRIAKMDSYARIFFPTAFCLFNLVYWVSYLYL
T1 sequence (P30191 whole entry): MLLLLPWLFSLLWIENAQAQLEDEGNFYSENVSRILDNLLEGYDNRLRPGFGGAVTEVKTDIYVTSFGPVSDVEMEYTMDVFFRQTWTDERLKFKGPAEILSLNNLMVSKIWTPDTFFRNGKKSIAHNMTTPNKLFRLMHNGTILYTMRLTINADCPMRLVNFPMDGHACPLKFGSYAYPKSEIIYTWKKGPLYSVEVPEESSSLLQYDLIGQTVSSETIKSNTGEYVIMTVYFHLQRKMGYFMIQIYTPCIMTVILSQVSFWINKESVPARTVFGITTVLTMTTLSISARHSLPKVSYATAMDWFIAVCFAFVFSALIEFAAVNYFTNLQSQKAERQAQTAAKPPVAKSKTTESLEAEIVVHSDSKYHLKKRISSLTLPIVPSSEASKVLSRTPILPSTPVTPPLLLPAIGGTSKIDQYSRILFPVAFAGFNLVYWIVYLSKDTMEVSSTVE
T1 sequence (P63079 whole entry): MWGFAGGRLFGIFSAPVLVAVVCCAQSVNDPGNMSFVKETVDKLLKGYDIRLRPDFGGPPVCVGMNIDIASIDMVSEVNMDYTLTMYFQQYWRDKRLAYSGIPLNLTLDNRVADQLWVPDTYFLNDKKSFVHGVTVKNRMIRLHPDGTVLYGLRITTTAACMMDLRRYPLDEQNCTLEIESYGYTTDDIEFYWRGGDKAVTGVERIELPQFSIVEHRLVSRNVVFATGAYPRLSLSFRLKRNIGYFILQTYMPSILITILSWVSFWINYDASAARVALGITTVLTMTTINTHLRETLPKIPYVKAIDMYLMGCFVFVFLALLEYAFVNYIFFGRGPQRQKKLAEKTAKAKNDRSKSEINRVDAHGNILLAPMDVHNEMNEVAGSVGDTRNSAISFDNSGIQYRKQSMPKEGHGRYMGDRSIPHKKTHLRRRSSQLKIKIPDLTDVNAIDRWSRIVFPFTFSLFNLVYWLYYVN
Chain of Gamma-aminobutyric acid receptor subunit alpha-6/beta-2 (P30191 whole entry): as the sequence (P30191 whole entry) above
Chain of Gamma-aminobutyric acid receptor subunit alpha-6/beta-2 (P63138 whole entry): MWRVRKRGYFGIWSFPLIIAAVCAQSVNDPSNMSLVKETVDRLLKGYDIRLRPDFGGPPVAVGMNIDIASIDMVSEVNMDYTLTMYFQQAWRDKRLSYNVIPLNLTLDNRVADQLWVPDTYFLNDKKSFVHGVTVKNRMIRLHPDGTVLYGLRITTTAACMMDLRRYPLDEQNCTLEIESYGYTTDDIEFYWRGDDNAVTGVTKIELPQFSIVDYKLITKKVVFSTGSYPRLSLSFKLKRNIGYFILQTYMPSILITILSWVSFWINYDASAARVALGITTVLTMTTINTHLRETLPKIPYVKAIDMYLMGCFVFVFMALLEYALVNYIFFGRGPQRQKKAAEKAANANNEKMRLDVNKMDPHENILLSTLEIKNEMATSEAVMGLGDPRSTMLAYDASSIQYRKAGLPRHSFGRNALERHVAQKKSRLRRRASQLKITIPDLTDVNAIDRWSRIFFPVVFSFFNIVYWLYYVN
Chain of Gamma-aminobutyric acid receptor subunit alpha-6/beta-3 (P30191 whole entry): as the sequence (P30191 whole entry) above
Chain of Gamma-aminobutyric acid receptor subunit alpha-6/beta-3 (P63079 whole entry): as the sequence (P63079 whole entry) above
Chain of Gamma-aminobutyric acid receptor subunit alpha-1/beta-3/gamma-2 (P18508 whole entry): as the sequence (P18508 whole entry) above
Chain of Gamma-aminobutyric acid receptor subunit alpha-1/beta-3/gamma-2 (P62813 whole entry): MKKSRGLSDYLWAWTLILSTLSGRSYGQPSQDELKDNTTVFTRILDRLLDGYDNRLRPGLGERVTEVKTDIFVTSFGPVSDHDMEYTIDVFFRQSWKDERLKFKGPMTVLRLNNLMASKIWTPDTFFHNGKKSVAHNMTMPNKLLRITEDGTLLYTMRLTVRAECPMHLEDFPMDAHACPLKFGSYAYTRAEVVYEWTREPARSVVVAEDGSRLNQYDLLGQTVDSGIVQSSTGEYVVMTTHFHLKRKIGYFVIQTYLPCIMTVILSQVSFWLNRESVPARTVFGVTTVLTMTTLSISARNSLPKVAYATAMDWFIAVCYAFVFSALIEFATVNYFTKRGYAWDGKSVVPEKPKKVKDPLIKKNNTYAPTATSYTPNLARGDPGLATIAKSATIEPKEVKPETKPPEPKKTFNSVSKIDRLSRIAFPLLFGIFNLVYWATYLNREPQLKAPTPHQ
Chain of Gamma-aminobutyric acid receptor subunit alpha-1/beta-3/gamma-2 (P63079 whole entry): as the sequence (P63079 whole entry) above
Chain of Gamma-aminobutyric acid receptor subunit alpha-4/beta-3 (P28471 whole entry): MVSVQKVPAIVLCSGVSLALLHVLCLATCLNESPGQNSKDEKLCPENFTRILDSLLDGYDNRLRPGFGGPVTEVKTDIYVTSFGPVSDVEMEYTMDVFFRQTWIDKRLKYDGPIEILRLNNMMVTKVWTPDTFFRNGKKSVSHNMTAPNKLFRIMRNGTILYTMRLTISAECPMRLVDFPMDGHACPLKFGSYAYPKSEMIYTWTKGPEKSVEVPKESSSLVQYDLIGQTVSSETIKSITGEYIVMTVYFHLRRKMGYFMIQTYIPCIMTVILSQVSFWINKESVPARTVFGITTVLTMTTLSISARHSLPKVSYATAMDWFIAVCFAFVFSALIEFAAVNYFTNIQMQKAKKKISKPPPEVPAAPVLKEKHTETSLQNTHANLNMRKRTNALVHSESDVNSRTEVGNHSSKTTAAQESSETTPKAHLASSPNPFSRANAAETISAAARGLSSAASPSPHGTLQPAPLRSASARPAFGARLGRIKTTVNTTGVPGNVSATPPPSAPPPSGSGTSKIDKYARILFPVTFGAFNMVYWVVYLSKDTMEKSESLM
Chain of Gamma-aminobutyric acid receptor subunit alpha-4/beta-3 (P63079 whole entry): as the sequence (P63079 whole entry) above
Chain of Gamma-aminobutyric acid receptor subunit alpha-6/beta-2/delta (P18506 whole entry): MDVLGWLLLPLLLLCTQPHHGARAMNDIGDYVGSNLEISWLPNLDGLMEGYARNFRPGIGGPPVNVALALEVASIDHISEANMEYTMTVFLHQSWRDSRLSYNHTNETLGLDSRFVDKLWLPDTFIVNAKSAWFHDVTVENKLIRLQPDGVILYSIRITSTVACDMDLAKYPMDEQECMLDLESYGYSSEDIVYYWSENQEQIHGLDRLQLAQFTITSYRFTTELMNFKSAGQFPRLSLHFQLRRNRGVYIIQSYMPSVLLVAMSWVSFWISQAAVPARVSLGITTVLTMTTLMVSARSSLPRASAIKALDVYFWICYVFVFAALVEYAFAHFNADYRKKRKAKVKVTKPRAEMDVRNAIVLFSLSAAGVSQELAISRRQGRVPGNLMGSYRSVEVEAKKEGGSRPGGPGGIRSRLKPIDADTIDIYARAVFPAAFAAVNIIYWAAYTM
Chain of Gamma-aminobutyric acid receptor subunit alpha-6/beta-2/delta (P30191 whole entry): as the sequence (P30191 whole entry) above
Chain of Gamma-aminobutyric acid receptor subunit alpha-6/beta-2/delta (P63138 whole entry): as the sequence (P63138 whole entry) above
Chain of Gamma-aminobutyric acid receptor subunit alpha-6/beta-3/delta (P18506 whole entry): as the sequence (P18506 whole entry) above
Chain of Gamma-aminobutyric acid receptor subunit alpha-6/beta-3/delta (P30191 whole entry): as the sequence (P30191 whole entry) above
Chain of Gamma-aminobutyric acid receptor subunit alpha-6/beta-3/delta (P63079 whole entry): as the sequence (P63079 whole entry) above
Chain of Gamma-aminobutyric acid receptor subunit alpha-4/beta-3/delta (P18506 whole entry): as the sequence (P18506 whole entry) above
Chain of Gamma-aminobutyric acid receptor subunit alpha-4/beta-3/delta (P28471 whole entry): as the sequence (P28471 whole entry) above
Chain of Gamma-aminobutyric acid receptor subunit alpha-4/beta-3/delta (P63079 whole entry): as the sequence (P63079 whole entry) above

O=C(Nc1c(-c2cccs2)nc2c(Br)cc(Br)cn12)c1ccc(Cl)cc1
IC50 [1]: 930 nM
IC50 [2]: 310 nM
IC50 [3]: 630 nM
IC50 [4]: 150 nM
Imax [5]: 61%
Ratio IC50 (Rattus norvegicus): 3
EC50 [6]: 2010 nM
EC50 [7]: 60 nM
EC50 [8]: 150 nM
EC50 [9]: 870 nM
Activity [10]: 35%
Activity [11]: 201%
Ratio [12]: 1.12
Imax [13]: 96%
IC50 [14]: 960 nM
Imax [15]: 93%
IC50 [16]: 1090 nM
Activity [17]: inactive
EC50 [18]: 130 nM
